Series [1] concerns RIF. The experiment in a line: Antitumor activity against mouse RIF cells xenografted in C3H/HeJ mouse at 0.50 umol/kg, iv irradiated for 30 mins measured after 24 hrs by photodynamic therapy. It counts as functional, organism-based. The conditions noted are these: tested as the 124I-labelled form. In a few lines: (§1)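 Female C3H/HeJ mice given 2×10^5 RIF cells intradermally on flank; tumors grown to 4–5 mm diameter. Hair removed, photosensitizer injected iv (0.5, 1.0, 1.5 μmol/kg; five mice/group). At 24 h, unanesthetized restrained mice irradiated over 1 cm² with dye laser, 665 nm, 75 mW/cm², 135 J/cm² (30 min). Daily observation for weight loss, scabbing, regrowth and deaths; sacrifice at 400 mm^3; tumor-free status followed to day 60.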

Series [2] deals with RIF. Kind of series: Antitumor activity against mouse RIF cells xenografted in C3H/HeJ mouse assessed as increase in photosensitizing ability at 1.5 umol/kg, iv irradiated for 30 mins measured after 60 days photodynamic therapy. The conditions noted are these: tested as the 124I-labelled form. It counts as functional, organism-based. The method, boiled down: as §1
A short description of series [3]: Biodistribution in tumor of iv dosed C3H/HeJ mouse bearing mouse RIF cells after 24 hrs. The settings on record: read-out: Drug uptake. It is filed as ADME, organism-based, Neoplasm. In a few lines:
(§2)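 ¹²⁴I-labeled photosensitizer formulated in saline with 10% ethanol, 15–200 μCi via tail vein into C3H mice bearing RIF tumors (3×10^5 cells sc in axilla, 4–5 mm) or BALB/c mice bearing Colon-26 tumors. 3–4 mice per time point killed at 24, 48, 72, 96 h. Tumor and organs weighed and gamma-counted; uptake given as %ID/g, mean of group.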

Series [4] in a line: Ratio of drug level in tumor to liver of iv dosed C3H/HeJ mouse bearing mouse RIF cells after 24 hrs. It is filed as ADME, organism-based. The conditions noted are these: in vivo. In a few lines:
(§3)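 RIF-bearing C3H mice given ¹²⁴I-labeled photosensitizer (15–200 μCi, tail vein, in saline with 10% ethanol). 3–4 mice killed at each time point, tumor and liver weighed and gamma-counted. Uptake expressed as %ID/g, and tumor to liver ratio taken from the %ID/g values.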

Series [5] can be described thus: Ratio of drug level in tumor to liver of iv dosed C3H/HeJ mouse bearing mouse RIF cells after 48 hrs. It is filed as ADME, organism-based. The conditions noted are these: in vivo. In a few lines: as §3
Series [6] can be described thus: Biodistribution in tumor of iv dosed C3H/HeJ mouse bearing mouse RIF cells after 48 hrs. It counts as ADME, organism-based, Neoplasm. The conditions noted are these: read-out: Drug uptake. In a few lines: as §2
A short description of series [7]: Biodistribution in tumor of iv dosed C3H/HeJ mouse bearing mouse RIF cells after 72 hrs. It is filed as ADME, organism-based, Neoplasm. The settings on record: read-out: Drug uptake. The method, boiled down:
as §2

Series [8] in a line: Biodistribution in tumor of iv dosed C3H/HeJ mouse bearing mouse RIF cells after 96 hrs. It is filed as ADME, organism-based, Neoplasm. The conditions noted are these: read-out: Drug uptake. In a few lines:
as §2

Series [9] in a line: Biodistribution in tumor of iv dosed BALB/c mouse bearing mouse Colon-26 cells after 24 hrs. It counts as ADME, organism-based, Neoplasm. The conditions noted are these: read-out: Drug uptake. The method, boiled down: as §2
Series [10] in a line: Biodistribution in tumor of iv dosed BALB/c mouse bearing mouse Colon-26 cells after 48 hrs. The settings on record: read-out: Drug uptake. It is filed as ADME, organism-based, Neoplasm. The method, boiled down: as §2
Series [11] is described as follows: Biodistribution in tumor of iv dosed BALB/c mouse bearing mouse Colon-26 cells after 72 hrs. It is filed as ADME, organism-based, Neoplasm. The settings on record: read-out: Drug uptake. The method, boiled down: as §2
Series [12] is described as follows: Biodistribution in tumor of iv dosed BALB/c mouse bearing mouse Colon-26 cells after 96 hrs. It counts as ADME, organism-based, Neoplasm. The conditions noted are these: read-out: Drug uptake. In a few lines:
as §2

The subject of series [13] is Mus musculus. The experiment in a line: Toxicity in C3H/HeJ mouse xenografted with mouse RIF cells at 1 umol/kg, iv irradiated for 30 mins measured after 24 hrs photodynamic therapy. It counts as organism-based. The conditions noted are these: in vivo. In a few lines:
as §1

Series [14] concerns Mus musculus. Kind of series: Toxicity in C3H/HeJ mouse xenografted with mouse RIF cells at 1.5 umol/kg, iv irradiated for 30 mins measured after 24 hrs photodynamic therapy. The settings on record: in vivo. It counts as organism-based. The method, boiled down: as §1
The nature of series [15]: Biodistribution in tumor of iv dosed BALB/c mouse bearing mouse Colon-26 cells assessed as relative uptake value after 48 hrs by PET imaging. It counts as ADME, organism-based, Neoplasm. The settings on record: in vivo.
Series [16] is described as follows: Biodistribution in tumor of iv dosed C3H/HeJ mouse bearing mouse RIF cells assessed as relative uptake value after 3 days by PET imaging. It counts as ADME, organism-based, Neoplasm. The settings on record: in vivo, 72 h.

The source made the active and inactive calls. No cut-off for these calls is given here.

Turning to `CCC1=C(C)c2cc3[nH]c(cc4nc(c5c6[nH]c(cc1n2)c(C)c6C(=O)C5)[C@@H](CCC(=O)OC)[C@@H]4C)c(C)c3C(C)OCc1cccc(I)c1` (stereo partly specified), the result in the series on RIF [1] was inactive. In the series on RIF [2], the result was Active.

For `CCC1=C(C)c2cc3[nH]c(cc4nc(c5c6[nH]c(cc1n2)c(C)c6C(=O)C5)[C@@H](CCC(=O)OC)[C@@H]4C)c(C)c3C(C)OCc1cccc([124I])c1` (stereo partly specified), the results for the tissue uptake at 24 h in [3] and in [9] were 4.1 %ID/g and 4.6 %ID/g, respectively. Moreover, the figures for the Ratio in series [4] and in series [5] were 0.32 and 0.56, respectively. Further, the tissue uptake at 48 h came out at 2.1 %ID/g in series [6] and 4.4 %ID/g in series [10]. The tissue uptake at 72 h in [7] was determined as 0.8 %ID/g; in series [11] it was 2.5 %ID/g. The values for the tissue uptake at 96 h in [8] and in series [12] were 0.6 %ID/g and 2 %ID/g, respectively.

For the compound `CCC1=C(C)c2cc3[nH]c(cc4nc(c5c6[nH]c(cc1n2)c(C)c6C(=O)C5)[C@@H](CCC(=O)N[C@@H]1O[C@H](CO)[C@H](O)[C@H](O)[C@H]1O)[C@@H]4C)c(C)c3C(C)OCc1cccc([124I])c1` (stereo partly specified), the Ratio in series [4] stood at 0.05; in series [5], 0.06. Moreover, the Activity result in the series with Mus musculus [13] and with Mus musculus [14] was “Toxic” in each case.

With `CCC1=C(C)c2cc3[nH]c(cc4nc(c5c6[nH]c(cc1n2)c(C)c6C(=O)C5)[C@@H](CCC(=O)N[C@@H]1[C@@H](O)[C@H](O)[C@@H](CO)O[C@H]1O)[C@@H]4C)c(C)c3C(C)OCc1cccc([124I])c1` (stereo partly specified), the Ratio is given as 0.08 in series [4] and 0.13 in series [5].

On to `OC[C@H]1O[C@@H](O)[C@H]([18F])[C@@H](O)[C@@H]1O` [FLUDEOXYGLUCOSE-F18], for which the values for the Activity in series [15] and in [16] were 4 and 0.035, respectively.

With `CCC1=C(C)c2cc3[nH]c(cc4nc(c5c6[nH]c(cc1n2)c(C)c6C(=O)C5)[C@@H](CCC(=O)N[C@@H]1O[C@H](CO)[C@H](O)[C@H](O)[C@H]1O)[C@@H]4C)c(C)c3C(C)OCc1cccc(I)c1` (stereo partly specified), in the series with RIF [1], the result was inactive.

Values taken from ChEMBL document CHEMBL1139361, “Comparative positron-emission tomography (PET) imaging and phototherapeutic potential of 124I- labeled methyl- 3-(1'-iodobenzyloxyethyl)pyropheophorbide-a vs the corresponding glucose and galactose conjugates” (J Med Chem, 2009).
